SMILES strings stand for the structures.

In ChEMBL document CHEMBL1155070, “New endomorphin analogues containing alicyclic beta-amino acids: influence on bioactive conformation and pharmacological profile” (J Med Chem, 2008) one finds Ki, half-life and t1/2 data, which are given here for 18 molecules.

Series [1] deals with Delta-type opioid receptor (Rattus norvegicus, UniProt P33533). Put plainly: Displacement of [3H]Ile5,6deltorphin-2 from delta opioid receptor in Wistar rat brain. The gist of the method: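 Competition binding on crude male Wistar rat forebrain membranes (0.2-0.5 mg protein/tube) in 50 mM Tris-HCl pH 7.4. Filtration, scintillation counting. Ki from nonlinear fit plus Cheng-Prusoff. Mean ± SEM, ≥3 independent runs in duplicate.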

Series [2] can be described thus: (§1) Half life in rat brain membrane homogenate. The class given is ADME.
The next series is filed under the species Rattus norvegicus. The series is described as §1. The class given is ADME.

Delta-type opioid receptor, sequence (P33533 whole entry): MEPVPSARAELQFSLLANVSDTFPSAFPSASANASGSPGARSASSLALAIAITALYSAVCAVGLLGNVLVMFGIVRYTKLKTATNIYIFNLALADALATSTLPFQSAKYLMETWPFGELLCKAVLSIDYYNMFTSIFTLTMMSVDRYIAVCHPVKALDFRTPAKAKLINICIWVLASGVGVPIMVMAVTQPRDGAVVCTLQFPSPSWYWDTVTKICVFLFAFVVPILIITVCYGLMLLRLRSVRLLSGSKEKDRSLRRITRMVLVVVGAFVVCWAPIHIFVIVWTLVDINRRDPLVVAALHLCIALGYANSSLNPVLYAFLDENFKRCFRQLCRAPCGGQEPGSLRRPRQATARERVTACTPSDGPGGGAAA

Consider `NC(=O)[C@H](Cc1ccccc1)NC(=O)[C@H](Cc1ccccc1)NC(=O)[C@@H]1CCC[C@@H]1NC(=O)[C@@H](N)Cc1ccc(O)cc1`, for which the Ki (usually a measure of affinity in units of concentration, obtained from inhibition or displacement) in series [1] was over 10 µM.
In the case of `NC(=O)[C@H](Cc1ccccc1)NC(=O)[C@H](Cc1ccccc1)NC(=O)[C@H]1CCC[C@H]1NC(=O)[C@@H](N)Cc1ccc(O)cc1`, in series [2], the half-life (usually the time in which the quantity being followed falls by half) was over 12 h. The inhibition constant (Ki) in series [1] is 4.8 µM.
In series [2], `NC(=O)[C@H](Cc1ccccc1)NC(=O)[C@H](Cc1ccccc1)NC(=O)[C@H]1CCCC[C@H]1NC(=O)[C@@H](N)Cc1ccc(O)cc1` showed a half-life of over 12 h. The molecule further came in with an inhibition constant Ki in series [1] of 0.812 µM.
`NC(=O)[C@H](Cc1ccccc1)NC(=O)[C@H](Cc1ccccc1)NC(=O)[C@@H]1CCCC[C@@H]1NC(=O)[C@@H](N)Cc1ccc(O)cc1` gave a Ki in series [1] of over 10 µM.
On the same count and under the same terms, the same measure for `NC(=O)[C@H](Cc1ccccc1)NC(=O)[C@H](Cc1c[nH]c2ccccc12)NC(=O)[C@H]1CCC[C@@H]1NC(=O)[C@@H](N)Cc1ccc(O)cc1`: 3.08 µM; for `NC(=O)[C@H](Cc1ccccc1)NC(=O)[C@H](Cc1ccccc1)NC(=O)[C@@H]1CCCC[C@H]1NC(=O)[C@@H](N)Cc1ccc(O)cc1`: 0.439 µM.
In turn, `NC(=O)[C@H](Cc1ccccc1)NC(=O)[C@H](Cc1c[nH]c2ccccc12)NC(=O)[C@@H]1CCCC[C@H]1NC(=O)[C@@H](N)Cc1ccc(O)cc1` came in with an inhibition constant Ki in series [1] of over 10 µM.
With `NC(=O)[C@H](Cc1ccccc1)NC(=O)[C@H](Cc1c[nH]c2ccccc12)NC(=O)[C@H]1CCCC[C@H]1NC(=O)[C@@H](N)Cc1ccc(O)cc1`, the half-life in series [2] was over 12 h. In series [1], this molecule had a Ki of 2.76 µM.
In series [1], `NC(=O)[C@H](Cc1ccccc1)NC(=O)[C@H](Cc1ccccc1)NC(=O)[C@H]1CCCC[C@@H]1NC(=O)[C@@H](N)Cc1ccc(O)cc1` showed an inhibition constant Ki of over 10 µM.
Consider `NC(=O)[C@H](Cc1ccccc1)NC(=O)[C@H](Cc1ccccc1)NC(=O)[C@H]1CCC[C@@H]1NC(=O)[C@@H](N)Cc1ccc(O)cc1`, for which the Ki in series [1] worked out at 4.23 µM.
`NC(=O)[C@H](Cc1ccccc1)NC(=O)[C@H](Cc1c[nH]c2ccccc12)NC(=O)[C@H]1CCCC[C@@H]1NC(=O)[C@@H](N)Cc1ccc(O)cc1` gave a Ki in series [1] of 9.62 µM.
`NC(=O)[C@H](Cc1ccccc1)NC(=O)[C@H](Cc1c[nH]c2ccccc12)NC(=O)[C@@H]1CCCC[C@@H]1NC(=O)[C@@H](N)Cc1ccc(O)cc1` displayed a Ki in series [1] of over 10 µM.
Molecule `NC(=O)[C@H](Cc1ccccc1)NC(=O)[C@H](Cc1c[nH]c2ccccc12)NC(=O)[C@@H]1CCC[C@@H]1NC(=O)[C@@H](N)Cc1ccc(O)cc1` showed an inhibitory constant (Ki) in series [1] of over 10 µM.
For `NC(=O)[C@H](Cc1ccccc1)NC(=O)[C@H](Cc1ccccc1)NC(=O)[C@@H]1CCC[C@H]1NC(=O)[C@@H](N)Cc1ccc(O)cc1`, the inhibition constant Ki in series [1] was 1.41 µM.
The molecule `NC(=O)[C@H](Cc1ccccc1)NC(=O)[C@H](Cc1c[nH]c2ccccc12)NC(=O)[C@H]1CCC[C@H]1NC(=O)[C@@H](N)Cc1ccc(O)cc1` registered a half-life in series [2] of over 12 h. The same molecule yielded an inhibition constant Ki in series [1] of 1.34 µM.
In series [1], `NC(=O)[C@H](Cc1ccccc1)NC(=O)[C@H](Cc1c[nH]c2ccccc12)NC(=O)[C@@H]1CCC[C@H]1NC(=O)[C@@H](N)Cc1ccc(O)cc1` showed an inhibition constant (Ki) of 0.67 µM.
In the case of `NC(=O)[C@H](Cc1ccccc1)NC(=O)[C@H](Cc1ccccc1)NC(=O)[C@@H]1CCCN1C(=O)[C@@H](N)Cc1ccc(O)cc1` [ENDOMORPHIN 2], in the series listed under Rattus norvegicus, the t1/2 turned out to be 3.8 h.
Still for that read-out and setting: next, `NC(=O)[C@H](Cc1ccccc1)NC(=O)[C@H](Cc1c[nH]c2ccccc12)NC(=O)[C@@H]1CCCN1C(=O)[C@@H](N)Cc1ccc(O)cc1` [ENDOMORPHIN-1]: 4.9 h.
